Data taken from ChEMBL document CHEMBL3352584, “Novel DNA gyrase inhibiting spiropyrimidinetriones with a benzisoxazole scaffold: SAR and in vivo characterization” (J Med Chem, 2014).
Converted amounts (≈) assume the structure as drawn.

What was measured:
[1] = Toxicity in po dosed Wistar Hannover rat administered as single dose; type: organism-based; conditions: in vivo
Summary of the method: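 Single-dose oral phase in groups of three male Wistar Hannover rats, at doses up to 1000 mg/kg. Vehicle was 0.2 M meglumine/20% hydroxypropyl-β-cyclodextrin.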

[2] = tested on: Staphylococcus aureus; assay: Antimicrobial activity against methicillin-resistant and quinolone-resistant Staphylococcus aureus by broth microdilution method; type: functional
Summary of the method: (§1)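 Broth microdilution following CLSI guidelines. Values under 12.5 μM are averages of three or more replicates.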

[3] = tested on: Staphylococcus aureus; assay: Antimicrobial activity against methicillin-sensitive Staphylococcus aureus ARC516 infected in immunocompetant mouse assessed as reduction in CFU at free AUC of 13 ug.hr/mL compound administered as single ip dose starting 2 hrs after infection relative to untreated control; type: functional
Summary of the method: (§2)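 CD-1 mouse thighs were infected with mid-log S. aureus ARC516 at a target inoculum of 5 × 10⁵ CFU. Groups of five received IP compound in DMA:TEG:saline 40/40/20%, starting 2 h post-infection; a vehicle group served as control. Mice were killed 24 h after treatment start, and thigh homogenates were plated on tryptic soy agar (37 °C, overnight) for CFU/g. Free exposure was corrected for mouse plasma protein binding.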

[4] = Fraction unbound in rat plasma at 10 uM after 16 hrs by LC-MS/MS analysis; type: ADME, cell-free
Summary of the method: (§3)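 Compound at 10 μM in human, rat or mouse plasma, equilibrium dialysis against buffer at 37 °C for 16 h. Buffer and plasma concentrations measured by LC-MS/MS, and the free fraction taken from their ratio.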

[5] = tested on: Streptococcus pyogenes; assay: Antimicrobial activity against Streptococcus pyogenes by broth microdilution method; type: functional; summary of the method: as §1
[6] = tested on: Rattus norvegicus; assay: fCmax in Wistar Hannover rat at 500 mg/kg, po dosed once daily for 14 days measured on day 14; type: ADME, organism-based; set-up: dose 500 mg/kg, route oral; conditions: in vivo, 336 h
[7] = tested on: Rattus norvegicus; assay: Toxicity in Wistar Hannover rat at 250 to 500 mg/kg, po administered once daily for 14 days; type: organism-based; set-up: dose 250-500 mg/kg, route oral; conditions: in vivo, 336 h
Summary of the method: (§4)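 Repeat-dose oral study in Wistar Hannover rats, three males and three females per group, dosed once daily for 14 days at 0, 250, 500 or 750 mg/kg/day and necropsied on day 15. Endpoints were clinical signs, body weight, food intake, temperature, hematology, plasma chemistry, toxicokinetics, and gross and microscopic pathology.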

[8] = tested on: Staphylococcus aureus; assay: Antimicrobial activity against methicillin-sensitive Staphylococcus aureus ARC516 infected in immunosupressed mouse administered as single ip dose starting 2 hrs after infection; type: functional, organism-based
[9] = tested on: Staphylococcus aureus; assay: Inhibition of cell wall biosynthesis in methicillin-sensitive Staphylococcus aureus by [14C]-N-acetylglucosamine incorporation assay; type: functional, organism-based
[10] = tested on: Staphylococcus aureus; assay: Antimicrobial activity against methicillin-sensitive Staphylococcus aureus ARC516 infected in immunosupressed mouse assessed as reduction in CFU at AUC of 120 ug.hr/mL compound administered as single ip dose starting 2 hrs after infection relative to untreated control; type: functional
Summary of the method: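 Mice were made neutropenic with IP cyclophosphamide, 150 mg/kg at day −4 and 100 mg/kg at day −1. CD-1 thighs were then infected with mid-log S. aureus ARC516 (target 5 × 10⁵ CFU). Groups of five received IP compound in DMA:TEG:saline 40/40/20%, starting 2 h post-infection, alongside vehicle controls. At 24 h after treatment start, thigh homogenates were plated on tryptic soy agar (37 °C, overnight) for CFU/g.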

[11] = target: DNA gyrase (Escherichia coli, UniProt P0AES4+P0AES6); assay: Inhibition of Escherichia coli DNA gyrase using fluorescence-tagged DNA by fluorescenct polarization assay; type: protein-complex assay
Summary of the method: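 E. coli DNA gyrase supercoiling assay. The read-out was differential binding of a fluorescence-tagged DNA to relaxed versus supercoiled DNA, giving IC50.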

[12] = tested on: Staphylococcus aureus; assay: Inhibition of RNA synthesis in methicillin-sensitive Staphylococcus aureus by [3H]-uridine incorporation assay; type: functional, organism-based
[13] = tested on: Streptococcus pneumoniae; assay: Antimicrobial activity against Streptococcus pneumoniae by broth microdilution method; type: functional; summary of the method: as §1
[14] = tested on: Haemophilus influenzae; assay: Antimicrobial activity against Haemophilus influenzae by broth microdilution method; type: functional; summary of the method: as §1
[15] = tested on: Staphylococcus aureus; assay: Antimicrobial activity against wild-type Staphylococcus aureus 516 by broth microdilution method; type: functional; summary of the method: as §1
[16] = tested on: Staphylococcus aureus; assay: Antimicrobial activity against Staphylococcus aureus 2375 harboring GyrA S84L mutant, GyrB R144A mutant and ParC S80Y/E84G/V693M mutant and ParE N141S mutant by broth microdilution method; type: functional
[17] = tested on: Rattus norvegicus; assay: fAUC in Wistar Hannover rat at 500 mg/kg, po dosed once daily for 14 days measured on day 14; type: ADME, organism-based; set-up: dose 500 mg/kg, route oral; conditions: in vivo, 336 h
[18] = tested on: Staphylococcus aureus; assay: Antimicrobial activity against methicillin-sensitive Staphylococcus aureus ARC516 infected in immunocompetant mouse assessed as reduction in CFU at AUC of 70 ug.hr/mL compound administered as single ip dose starting 2 hrs after infection relative to untreated control; type: functional; summary of the method: as §2
[19] = Toxicity in po dosed Wistar Hannover rat administered administered once daily for 14 days; type: organism-based; conditions: in vivo; summary of the method: as §4
[20] = target: DNA topoisomerase 2-alpha (Homo sapiens, UniProt P11388); assay: Inhibition of human topoisomerase 2alpha
[21] = Cmax in Wistar Hannover rat at 500 mg/kg, po dosed once daily for 14 days measured on day 14; type: ADME, organism-based; set-up: dose 500 mg/kg, route oral; conditions: in vivo
Summary of the method: (§5)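 Wistar Hannover rats, 2 males and 2 females per dose, dosed orally once daily for 14 days at 250, 500 or 750 mg/kg/day. Vehicle was 0.2 M meglumine/20% hydroxypropyl-β-cyclodextrin. Blood was sampled on day 14 and exposure measured in blood. Animals were killed after sampling without necropsy.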

[22] = AUC in Wistar Hannover rat at 500 mg/kg, po dosed once daily for 14 days measured on day 14; type: ADME, organism-based; set-up: dose 500 mg/kg, route oral; conditions: plasma; summary of the method: as §5
[23] = tested on: Staphylococcus aureus; assay: Antimicrobial activity against methicillin-sensitive Staphylococcus aureus ARC516 infected in mouse at 3 to 100 mg/kg/day, ip starting 2 hrs after infection; type: functional, organism-based
Summary of the method: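 CD-1 mouse thighs infected with mid-log S. aureus ARC516 at a target inoculum of 5 × 10⁵ CFU. Groups of five received ip compound in DMA:TEG:saline 40/40/20, either q24h or q6h, from 2 h post-infection. Mice were killed 24 h after treatment start and thigh homogenates plated on tryptic soy agar (37 °C overnight) for CFU/g. Neutropenia was induced with ip cyclophosphamide, 150 mg/kg on day −4 and 100 mg/kg on day −1.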

[24] = Fraction unbound in mouse plasma at 10 uM after 16 hrs by LC-MS/MS analysis; type: ADME, cell-free; summary of the method: as §3
[25] = tested on: Streptococcus pneumoniae; assay: Antimicrobial activity against Streptococcus pneumoniae 2485 harboring GyrA S81F mutant, GyrB D160E/T329A mutant and ParC S79F mutant by broth microdilution method; type: functional
[26] = tested on: Staphylococcus aureus; assay: Antimicrobial activity against methicillin-sensitive Staphylococcus aureus by broth microdilution method in presence of 50% human serum; type: functional
Summary of the method: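 CLSI broth microdilution against methicillin-sensitive S. aureus, run with 50% human serum added to the medium to reflect plasma protein binding. Values under 12.5 μM are averages of three or more replicates.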

[27] = Cmax in Wistar Hannover rat at 750 mg/kg, po dosed once daily for 14 days measured on day 14; type: ADME, organism-based; set-up: dose 750 mg/kg, route oral; conditions: in vivo; summary of the method: as §5
[28] = tested on: Staphylococcus aureus; assay: Antimicrobial activity against methicillin-sensitive Staphylococcus aureus by broth microdilution method; type: functional; summary of the method: as §1

DNA topoisomerase 2-alpha, sequence (P11388 whole entry): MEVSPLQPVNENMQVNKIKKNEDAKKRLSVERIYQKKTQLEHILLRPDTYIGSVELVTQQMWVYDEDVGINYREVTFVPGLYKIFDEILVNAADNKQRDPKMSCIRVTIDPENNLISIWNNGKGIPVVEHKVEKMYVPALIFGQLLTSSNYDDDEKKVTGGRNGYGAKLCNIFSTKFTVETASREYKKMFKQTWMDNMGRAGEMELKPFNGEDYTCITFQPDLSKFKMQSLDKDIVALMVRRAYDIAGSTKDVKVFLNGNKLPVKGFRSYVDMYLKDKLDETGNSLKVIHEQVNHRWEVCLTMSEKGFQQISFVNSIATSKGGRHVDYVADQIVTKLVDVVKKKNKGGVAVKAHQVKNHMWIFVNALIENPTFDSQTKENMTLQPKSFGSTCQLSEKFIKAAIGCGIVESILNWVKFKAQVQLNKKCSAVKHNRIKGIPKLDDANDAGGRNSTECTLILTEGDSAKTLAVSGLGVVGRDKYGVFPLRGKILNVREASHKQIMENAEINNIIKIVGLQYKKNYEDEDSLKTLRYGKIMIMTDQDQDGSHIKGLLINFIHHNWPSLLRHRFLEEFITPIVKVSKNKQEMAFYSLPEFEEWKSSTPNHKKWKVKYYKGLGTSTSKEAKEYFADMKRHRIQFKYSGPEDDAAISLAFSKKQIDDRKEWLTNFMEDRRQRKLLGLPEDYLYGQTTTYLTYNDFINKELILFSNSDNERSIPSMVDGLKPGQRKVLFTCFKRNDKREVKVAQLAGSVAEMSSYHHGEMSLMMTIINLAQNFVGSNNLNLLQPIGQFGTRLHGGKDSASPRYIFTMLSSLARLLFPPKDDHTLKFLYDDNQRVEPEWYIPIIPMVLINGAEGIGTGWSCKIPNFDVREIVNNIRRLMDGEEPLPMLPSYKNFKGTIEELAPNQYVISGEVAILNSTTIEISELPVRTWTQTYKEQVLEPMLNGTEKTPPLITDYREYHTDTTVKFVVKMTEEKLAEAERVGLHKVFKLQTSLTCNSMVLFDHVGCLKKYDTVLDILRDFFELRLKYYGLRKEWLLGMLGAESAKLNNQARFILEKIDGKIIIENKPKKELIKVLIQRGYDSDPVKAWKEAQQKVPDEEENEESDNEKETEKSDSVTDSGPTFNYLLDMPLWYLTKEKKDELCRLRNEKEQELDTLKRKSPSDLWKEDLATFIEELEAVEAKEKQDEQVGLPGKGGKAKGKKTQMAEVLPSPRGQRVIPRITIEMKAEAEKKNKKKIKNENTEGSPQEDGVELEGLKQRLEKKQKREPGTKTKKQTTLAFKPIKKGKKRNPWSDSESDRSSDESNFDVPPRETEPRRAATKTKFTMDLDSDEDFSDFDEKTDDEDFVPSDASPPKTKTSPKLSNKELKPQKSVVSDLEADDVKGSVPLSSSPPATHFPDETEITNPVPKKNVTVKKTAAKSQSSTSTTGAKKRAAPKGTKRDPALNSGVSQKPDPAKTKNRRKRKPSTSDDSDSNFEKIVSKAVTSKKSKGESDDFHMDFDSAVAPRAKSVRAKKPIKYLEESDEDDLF

Cc1noc2c(F)c3c(cc12)CC1(C(=O)NC(=O)NC1=O)[C@H]1[C@H](C)O[C@H](C)CN31
MTD [1]: ≤ 750 mg/kg | MIC [2]: 2 µM (≈ 0.805 µg/mL) | fold change (FC) [3]: 3 | fraction unbound at 16 h, 10 µM [4]: 0.16 | MIC [5]: 6.2 µM (≈ 2.49 µg/mL) | fCmax [6]: 70 µmol/L | Activity [7]: Non-toxic | Activity [8]: Dose-dependent effect | IC50 [9]: 8 µg/mL (≈ 19.9 µM) | fold change (FC) [10]: 3 | IC50 [11]: 0.29 µM | IC50 [12]: 5 µg/mL (≈ 12.4 µM) | MIC [13]: 8.8 µM (≈ 3.54 µg/mL) | MIC [14]: 1 µM (≈ 0.402 µg/mL) | MIC [15]: 0.5 µg/mL (≈ 1.24 µM) | MIC [16]: 0.5 µg/mL (≈ 1.24 µM) | fAUC [17]: 700 µM·h | fold change (FC) [18]: 3 | NOAEL at 336 h [19]: 500 mg/kg | IC50 [20]: 50 µM | Cmax [21]: 440 µM | AUC at 336 h [22]: 4400 µM·h | Activity [23]: Dose-dependent effect | fraction unbound at 16 h, 10 µM [24]: 0.19 | MIC [25]: 2 µg/mL (≈ 4.97 µM) | MIC [26]: 3.1 µM | Cmax [27]: 487 µM | MIC [28]: 1 µM (≈ 0.402 µg/mL)
